ChEMBL document CHEMBL1123566, “Synthesis and cardiac electrophysiological activity of 2- and 3-[(substituted phenyl)alkyl]quinuclidines. Structure-activity relationships” (1987)
Values joined by “and” are separate entries in the source; they are usually repeats but may differ in a detail not shown here. Equal entries are not always repeated.

Experiments:
Canis familiaris [1] = species on record: Canis familiaris; assay: In vitro electrophysiological activity in canine cardiac occurred is 100 uM; assay type: functional, Canis lupus familiaris, Heart
Canis familiaris [2] = species on record: Canis familiaris; assay: In vitro electrophysiological evaluation in canine cardiac Purkinje fibres reported as % change for action potential duration at a concentration of 10 uM; assay type: functional, Canis lupus familiaris, Purkinje fiber
Method in brief: (§1)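 Canine cardiac Purkinje fibres, intracellular microelectrode recording, paced at a basic cycle length of 1 s. APD95 and Vmax read simultaneously. Compound: 10 mM stock in deionized water, diluted into Tyrode's solution, tested over the stated concentration range. Each fibre used once as its own control. Result is % change from control, given at 10 µM or as the maximum with its concentration. M = <10% decrease or an increase in Vmax.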

Canis familiaris [3] = species on record: Canis familiaris; assay: In vitro electrophysiological evaluation in canine cardiac Purkinje fibres reported as percent change Vmax at 10 uM at concentration range of 1-100 uM; Minimal (<10% decrease or increase in V max).; assay type: functional; conditions: Canis lupus familiaris, Purkinje fiber; method in brief: as §1
Canis familiaris [4] = species on record: Canis familiaris; assay: In vitro electrophysiological evaluation in canine cardiac ventricular muscle reported as maximum % change for functional refractory period (FRP) at 0.1-100 uM concentration range; concentration at which it occurred is 100 uM.; design: species or system Canis lupus familiaris, Muscle tissue
Method in brief: (§2)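 Canine right ventricle and papillary muscle strips in oxygenated Tyrode's solution, fitted with stimulating and recording electrodes. The extra-stimulus conduction-interval method was adapted for in vitro use. FRP and CT were read from a conduction-interval curve before and after various compound concentrations, and expressed as percent change from control. Compounds were taken from 10 mM deionized-water stock into Tyrode's. Each strip was used once as its own control.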

Canis familiaris [5] = species on record: Canis familiaris; assay: In vitro electrophysiological evaluation in canine cardiac Purkinje fibres reported as percent change Vmax at 10 uM at concentration range of 0.1-100 uM; Minimal (<10% decrease or increase in V max).; assay type: functional, organism-based; conditions: Canis lupus familiaris, Purkinje fiber; method in brief: as §1
Canis familiaris [6] = species on record: Canis familiaris; assay: In vitro electrophysiological evaluation in canine cardiac Purkinje fibres reported as maximum percent change Vmax concentration range of 1-100 uM; Minimal (<10% decrease or increase in V max).; assay type: functional; conditions: Canis lupus familiaris; Purkinje fiber; method in brief: as §1
Canis familiaris [7] = species on record: Canis familiaris; assay: In vitro electrophysiological evaluation in canine cardiac occurred is 100 uM; assay type: functional; conditions: Canis lupus familiaris; Heart
Canis familiaris [8] = species on record: Canis familiaris; assay: In vitro electrophysiological evaluation in canine cardiac Purkinje fibres reported as % change for action potential duration at 10 uM at 1-100 uM concentration range; assay type: functional, Canis lupus familiaris, Purkinje fiber; method in brief: as §1
Canis familiaris [9] = species on record: Canis familiaris; assay: In vitro electrophysiological evaluation in canine cardiac Purkinje fibres reported as % change for action potential duration at 10 uM at 0.1-100 uM concentration range; assay type: functional, Canis lupus familiaris, Purkinje fiber; method in brief: as §1
Canis familiaris [10] = species on record: Canis familiaris; assay: In vitro electrophysiological evaluation in canine cardiac ventricular muscle reported as % change for conduction time(CT) at 10 uM at 0.1-100 uM concentration range; Minimal (<10% decrease or increase in CT).; assay type: functional, Canis lupus familiaris, Muscle tissue
Canis familiaris [11] = species on record: Canis familiaris; assay: In vitro electrophysiological evaluation in canine cardiac ventricular muscle reported as maximum % change for conduction time(CT) at 0.1-100 uM concentration range; Minimal (<10% decrease or increase in CT).; assay type: functional, Canis lupus familiaris, Muscle tissue; method in brief: as §2
Canis familiaris [12] = species on record: Canis familiaris; assay: In vitro electrophysiological evaluation in canine cardiac Purkinje fibres reported as maximum percent change Vmax concentration range of 0.1-100 uM; Minimal (<10% decrease or increase in V max).; assay type: functional; conditions: Canis lupus familiaris; Purkinje fiber; method in brief: as §1
Canis familiaris [13] = species on record: Canis familiaris; assay: In vitro electrophysiological evaluation in canine cardiac ventricular muscle reported as % change for the functional refractory period (FRP) at 10 uM at concentration range of 0.1-100 uM; design: species or system Canis lupus familiaris, Muscle tissue; method in brief: as §2
Canis familiaris [14] = species on record: Canis familiaris; assay: In vitro electrophysiological evaluation in canine cardiac ventricular muscle reported as % change for the functional refractory period (FRP) at 10 uM at concentration range of 0.1-10 uM; design: species or system Canis lupus familiaris, Muscle tissue; method in brief: as §2
Canis familiaris [15] = species on record: Canis familiaris; assay: In vitro electrophysiological evaluation in canine cardiac ventricular muscle reported as maximum % change for conduction time(CT) at 0.1-10 uM concentration range; Minimal (<10% decrease or increase in CT).; assay type: functional, Canis lupus familiaris, Muscle tissue; method in brief: as §2
Canis familiaris [16] = species on record: Canis familiaris; assay: In vitro electrophysiological evaluation in canine cardiac ventricular muscle reported as % change for conduction time(CT) at 10 uM at 0.1-10 uM concentration range; Minimal (<10% decrease or increase in CT).; assay type: functional, Canis lupus familiaris, Muscle tissue
Canis familiaris [17] = species on record: Canis familiaris; assay: In vitro electrophysiological evaluation in canine cardiac ventricular muscle reported as maximum % change for functional refractory period (FRP) at 0.1-10 uM concentration range; concentration at which it occurred is 10 uM; design: species or system Canis lupus familiaris, Muscle tissue; method in brief: as §2
Canis familiaris [18] = species on record: Canis familiaris; assay: In vitro electrophysiological activity in canine cardiac occurred is 10 uM; assay type: functional, Canis lupus familiaris, Heart

Row | SMILES | APD95 (Canis familiaris [1]) | APD95 (Canis familiaris [2]) [%] | Vmax (Canis familiaris [3]) [%] | FRP (Canis familiaris [4]) | Vmax (Canis familiaris [5]) [%] | Vmax (Canis familiaris [6]) [%] | Vmax (Canis familiaris [7]) [%] | APD95 (Canis familiaris [8]) [%] | APD (Canis familiaris [9]) [%] | APD95 (Canis familiaris [9]) | CT (Canis familiaris [10]) [%] | CT (Canis familiaris [11]) [%] | Vmax (Canis familiaris [12]) [%] | FRP (Canis familiaris [13]) | FRP (Canis familiaris [14]) [%] | CT (Canis familiaris [15]) [%] | CT (Canis familiaris [16]) [%] | FRP (Canis familiaris [17]) [%] | APD95 (Canis familiaris [18]) [%]
1 | CS(=O)(=O)Nc1ccc(C(=O)CCC2C(=O)C3CCN2CC3)cc1.Cl (stereo not given) | 36% and 18% | 16 | < 10 | 32% and 21% and 24% | < 10 | < 10 | -24 | 5 | 24 | -1% and 10% | <10 | <10 | < 10 | 18% and 12% and 13% | – | – | – | – | –
2 | CC(=O)C(CC1C(=O)C2CCN1CC2)C(=O)c1ccccc1.Cl (stereo not given) | -19% | -6 | < 10 | – | < 10 | – | – | -5 | – | – | – | – | < 10 | – | 14 | <10 | <10 | 20 | -6
